Assay results as given in paper PMC9933479 (ACS Omega, 2023).
Read-outs that look alike come from different tables or passages of the source.

Experiments:
Experiment in all cases: MTT assay, cytotoxicity/growth inhibition
MCF-7 (breast carcinoma) = type: cell-based; settings: Homo sapiens; for IC50: MCF7; for inhibition at 20 µM: MCF7, 48 h, read-out: Cytotoxic Activity (% Growth Inhibition)
Outline: (§1)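 Cells were grown in RPMI (A549, HCT-116, PC-3) or DMEM (MCF-7) with 10% FBS at 37 °C and 5% CO2. Seeding per well was […] and PC-3 8 × 10^4 cells. […] MTT 250 μg/mL, 4 h; DMSO; A570; triplicate; mean ± SE.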

[1] = tested on: PC-3 (prostate carcinoma); type: cell-based; settings: Homo sapiens; for inhibition at 20 µM: 48 h, read-out: Cytotoxic Activity (% Growth Inhibition)
Outline: as §1

A549 (lung carcinoma) = type: cell-based, human; settings: for IC50 / inhibition at 20 µM: Homo sapiens; for IC50: A549; for inhibition at 20 µM: A549, 48 h; for Cytotoxic Activity (% Growth Inhibition): A549, 20 μM concentration, MTT, 48 h, 20 µM
Outline: as §1

[2] = tested on: HCT-116 (colon carcinoma); type: cell-based; settings: Homo sapiens; for IC50: HCT-116; for inhibition at 20 µM: HCT-116, 48 h, read-out: Cytotoxic Activity (% Growth Inhibition)
Outline: as §1

[3] = read-out: Cytotoxic Activity (% Growth Inhibition), A549, 20 μM concentration, MTT, 48 h

Row | SMILES | IC50 (MCF-7 (breast carcinoma)) [µM] | inhibition at 20 µM (MCF-7 (breast carcinoma)) [%] | IC50 [1] [µM] | inhibition at 20 µM [1] [%] | IC50 (A549 (lung carcinoma)) [µM] | inhibition at 20 µM (A549 (lung carcinoma); [3]) [%] | IC50 [2] [µM] | inhibition at 20 µM [2] [%] | inhibition at 20 µM (A549 (lung carcinoma); read-out: Cytotoxic Activity (% Growth Inhibition)) [%] | Cytotoxic Activity (% Growth Inhibition) (A549 (lung carcinoma)) [%]
1 | CCCCCCCCCCCC(=O)OCC1=CCC2[C@]3(C)COC(c4ccccc4)O[C@@H]3CC[C@@]2(C)[C@@H]1/C=C/C1=CCOC1=O (stereo partly drawn) [Compound 8y, ((4aR,6aR,7S,10bR)-6a,10b-Dimethyl-7-((E)-2-(2-oxo-2,5-dihydrofuran-3-yl)vinyl)-3-phenyl-4a,5,6,6a,7,10,10a,10b-octahydro-1H-naphtho[2,1-d][1,3]dioxin-8-yl)methyl Dodecanoate] | 20 | 51 ± 0.35 | > 20 | 32 ± 0.66 | 11 | 71 ± 0.77 | > 20 | 40.1 ± 0.8 |  | 
2 | COc1ccc(C(=O)OCC2=CCC3[C@](C)(CO)[C@H](O)CC[C@@]3(C)[C@@H]2/C=C/C2=CCOC2=O)cc1Cl (stereo partly drawn) [Compound 9l, ((1S,5R,6R,8aR)-6-Hydroxy-5-(hydroxymethyl)-5,8a-dimethyl-1-((E)-2-(2-oxo-2,5-dihydrofuran-3-yl)vinyl)-1,4,4a,5,6,7,8,8a-octahydronaphthalen-2-yl)methyl 3-Chloro-4-methoxybenzoate] | 17.8 | 47 ± 0.24 | 5.7 | 71.4 ± 0.56 | > 20 | 3.3 ± 0.63 | > 20 | 27.5 ± 0.94 |  | 
3 | C[C@@]12COC(c3ccccc3)O[C@@H]1CC[C@]1(C)C2CC=C(COC(=O)Cc2ccccc2)[C@H]1/C=C/C1=CCOC1=O (stereo partly drawn) [Compound 8o, ((4aR,6aR,7S,10bR)-6a,10b-Dimethyl-7-((E)-2-(2-oxo-2,5-dihydrofuran-3-yl)vinyl)-3-phenyl-4a,5,6,6a,7,10,10a,10b-octahydro-1H-naphtho[2,1-d][1,3]dioxin-8-yl)methyl 2-Phenylacetate] |  | 32.09 ± 0.08 |  | 0 |  |  |  | 24.97 ± 0.16 | 20.13 ± 0.02 | 
4 | Cc1cccc(C(=O)OCC2=CCC3[C@](C)(CO)[C@H](O)CC[C@@]3(C)[C@@H]2/C=C/C2=CCOC2=O)c1 (stereo partly drawn) [Compound 9i, ((1S,5R,6R,8aR)-6-Hydroxy-5-(hydroxymethyl)-5,8a-dimethyl-1-((E)-2-(2-oxo-2,5-dihydrofuran-3-yl)vinyl)-1,4,4a,5,6,7,8,8a-octahydronaphthalen-2-yl)methyl 3-Methylbenzoate] |  | 2.09 ± 0.07 |  | 0 |  | 21.4 ± 0.42 |  | 0 |  | 
5 | COc1cc(CC(=O)OCC2=CCC3[C@](C)(CO)[C@H](O)CC[C@@]3(C)[C@@H]2/C=C/C2=CCOC2=O)cc(OC)c1OC (stereo partly drawn) [Compound 9u, ((1S,5R,6R,8aR)-6-Hydroxy-5-(hydroxymethyl)-5,8a-dimethyl-1-((E)-2-(2-oxo-2,5-dihydrofuran-3-yl)vinyl)-1,4,4a,5,6,7,8,8a-octahydronaphthalen-2-yl)methyl 2-(3,4,5-Trimethoxyphenyl)acetate] |  | 69 ± 0.58 |  | 48.7 ± 0.96 |  | 32.6 ± 0.38 |  | 35.9 ± 0.87 |  | 
6 | C[C@]1(CO)C2CC=C(COC(=O)c3cccc(C(F)(F)F)c3)[C@@H](/C=C/C3=CCOC3=O)[C@]2(C)CC[C@H]1O (stereo partly drawn) [Compound 9h, ((1S,5R,6R,8aR)-6-Hydroxy-5-(hydroxymethyl)-5,8a-dimethyl-1-((E)-2-(2-oxo-2,5-dihydrofuran-3-yl)vinyl)-1,4,4a,5,6,7,8,8a-octahydronaphthalen-2-yl)methyl 3-(Trifluoromethyl)benzoate] |  | 30.4 ± 0.36 |  | 29 ± 1.4 |  | 28.81 ± 0.03 |  | 3.31 ± 0.13 |  | 
7 | Cc1cccc(C(=O)OCC2=CCC3[C@]4(C)COC(c5ccccc5)O[C@@H]4CC[C@@]3(C)[C@@H]2/C=C/C2=CCOC2=O)c1 (stereo partly drawn) [Compound 8i, ((4aR,6aR,7S,10bR)-6a,10b-Dimethyl-7-((E)-2-(2-oxo-2,5-dihydrofuran-3-yl)vinyl)-3-phenyl-4a,5,6,6a,7,10,10a,10b-octahydro-1H-naphtho[2,1-d][1,3]dioxin-8-yl)methyl 3-Methylbenzoate] |  | 4.37 ± 0.01 |  | 0 |  | 68 |  | 4.35 ± 0.54 |  | 67.66 ± 0.23
8 | Cc1ccc(CC(=O)OCC2=CCC3[C@](C)(CO)[C@H](O)CC[C@@]3(C)[C@@H]2/C=C/C2=CCOC2=O)cc1 (stereo partly drawn) [Compound 9t, ((1S,5R,6R,8aR)-6-Hydroxy-5-(hydroxymethyl)-5,8a-dimethyl-1-((E)-2-(2-oxo-2,5-dihydrofuran-3-yl)vinyl)-1,4,4a,5,6,7,8,8a-octahydronaphthalen-2-yl)methyl 2-(p-Tolyl)acetate] |  | 5.2 ± 0.5 |  | 52 ± 0.85 |  | 49.7 ± 0.92 |  | 13.9 ± 0.64 |  | 
9 | C[C@]1(CO)C2CC=C(COC(=O)c3cccc(Br)c3)[C@@H](/C=C/C3=CCOC3=O)[C@]2(C)CC[C@H]1O (stereo partly drawn) [Compound 9e, ((1S,5R,6R,8aR)-6-Hydroxy-5-(hydroxymethyl)-5,8a-dimethyl-1-((E)-2-(2-oxo-2,5-dihydrofuran-3-yl)vinyl)-1,4,4a,5,6,7,8,8a-octahydronaphthalen-2-yl)methyl 3-Bromobenzoate] |  | 1.93 ± 0.1 |  | 0 |  | 50.55 ± 0.17 |  | 14.1 ± 0.24 |  | 
10 | C[C@]1(CO)C2CC=C(COC(=O)c3cccc(Cl)c3)[C@@H](/C=C/C3=CCOC3=O)[C@]2(C)CC[C@H]1O (stereo partly drawn) [Compound 9d, ((1S,5R,6R,8aR)-6-Hydroxy-5-(hydroxymethyl)-5,8a-dimethyl-1-((E)-2-(2-oxo-2,5-dihydrofuran-3-yl)vinyl)-1,4,4a,5,6,7,8,8a-octahydronaphthalen-2-yl)methyl 3-Chlorobenzoate] |  | 10.02 ± 0.02 |  | 0 |  | 49.19 ± 0.2 |  | 30.21 ± 0.15 |  | 
11 | C=C1CC[C@@H]2[C@](C)(CO)[C@H](O)CC[C@@]2(C)[C@@H]1C/C=C1/C(=O)OC[C@H]1O [Compound 1, Andrographolide, reference compound] | > 20 | 42.93 ± 0.05 | > 20 | 0 | > 20 | 21 | > 20 | 4.86 ± 0.25 |  | 21.64 ± 0.22
12 | COc1cccc(C(=O)OCC2=CCC3[C@]4(C)COC(c5ccccc5)O[C@@H]4CC[C@@]3(C)[C@@H]2/C=C/C2=CCOC2=O)c1 (stereo partly drawn) [Compound 8b, ((4aR,6aR,7S,10bR)-6a,10b-Dimethyl-7-((E)-2-(2-oxo-2,5-dihydrofuran-3-yl)vinyl)-3-phenyl-4a,5,6,6a,7,10,10a,10b-octahydro-1H-naphtho[2,1-d][1,3]dioxin-8-yl)methyl 3-Methoxybenzoate] |  | 6.04 ± 0.12 |  | 0 |  | < 52 |  | 11.72 ± 0.11 |  | 48.88 ± 0.17
13 | COc1ccc(C(=O)OCC2=CCC3[C@]4(C)COC(c5ccccc5)O[C@@H]4CC[C@@]3(C)[C@@H]2/C=C/C2=CCOC2=O)cc1Cl (stereo partly drawn) [Compound 8l, ((4aR,6aR,7S,10bR)-6a,10b-Dimethyl-7-((E)-2-(2-oxo-2,5-dihydrofuran-3-yl)vinyl)-3-phenyl-4a,5,6,6a,7,10,10a,10b-octahydro-1H-naphtho[2,1-d][1,3]dioxin-8-yl)methyl 3-Chloro-4-methoxybenzoate] |  | 51 ± 0.5 |  | 62 ± 0.97 |  | < 60 |  | 36.2 ± 0.8 |  | 61.6 ± 0.83
